Test [1] deals with T1, Sterol O-acyltransferase 1 (Rattus norvegicus) (UniProt O70536).
T1 sequence (whole entry): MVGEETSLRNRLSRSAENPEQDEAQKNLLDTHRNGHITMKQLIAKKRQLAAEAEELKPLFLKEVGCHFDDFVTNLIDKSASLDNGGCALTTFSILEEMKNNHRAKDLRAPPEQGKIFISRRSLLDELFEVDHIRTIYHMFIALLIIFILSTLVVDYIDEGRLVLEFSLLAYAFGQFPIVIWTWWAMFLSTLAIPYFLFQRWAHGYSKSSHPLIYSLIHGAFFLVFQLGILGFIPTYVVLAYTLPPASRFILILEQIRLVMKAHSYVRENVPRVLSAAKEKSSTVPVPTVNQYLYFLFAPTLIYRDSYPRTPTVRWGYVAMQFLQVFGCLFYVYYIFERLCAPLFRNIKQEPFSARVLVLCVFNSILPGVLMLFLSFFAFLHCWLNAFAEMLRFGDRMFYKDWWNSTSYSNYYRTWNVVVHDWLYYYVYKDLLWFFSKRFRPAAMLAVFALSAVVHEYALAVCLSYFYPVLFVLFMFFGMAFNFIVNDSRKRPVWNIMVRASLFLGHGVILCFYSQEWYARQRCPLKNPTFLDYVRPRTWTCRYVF
As to the kind of experiment: In vitro inhibitory activity against acyl coenzyme A:cholesterol acyltransferase (ACAT). Particulars: concentration not given here. Details: concentration or dose not given beside the values. Put shortly: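 ACAT enzyme from rat adrenal homogenate in 0.2 M KH2PO4 buffer pH 7.4, 1000g 15 min 5 °C supernatant (microsomal fraction). Supernatant + BSA (50 mg/mL) + compound at final 5.2 μg/mL + buffer preincubated 10 min 37 °C; [14C]oleoyl-CoA (0.4 μCi) added, 30 min 37 °C. Lipids extracted, TLC; cholesteryl ester zone counted. Mean % inhibition vs no-compound control; Student's t test.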

Test [2] relates to Rattus norvegicus. As to the kind of experiment: In vivo triglyceride lowering activity, dosed at 0.03 % of the diet. Format: functional. Put shortly:
(§1)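 Male CFE or CD-1 Sprague-Dawley rats, 140-150 g; 8 per control group, 4 per test group. Compound mixed into ground chow (w/w) via MeOH-CHCl3 (1:3) solution, solvent evaporated; controls got solvent-treated chow. Fed ad libitum 5 days, food intake monitored, killed fed and bled. Serum sterols and triglycerides by adapted autoanalyzer methods; mean percent of control, Student's t test.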

Test [3] relates to Rattus norvegicus. As to the kind of experiment: In vivo sterol lowering activity dosed at 0.10 % of the diet. It is filed as functional. Put shortly: as §1
Test [4] relates to Rattus norvegicus. Briefly: In vivo Triglyceride lowering activity at dose as 0.01 % of the diet. Format: functional. Put shortly: as §1
Test [5] has as its system Rattus norvegicus. Briefly: In vivo triglyceride lowering activity dosed at 0.10 % of the diet. It is filed as functional. Put shortly:
as §1

In test [6] the test system is Rattus norvegicus. Briefly: In vivo Sterol lowering activity at dose as 0.01 % of the diet. It is filed as functional. A digest of the protocol:
as §1

For test [7], the system named is Rattus norvegicus. As to the kind of experiment: In vivo Sterol lowering activity at dose as 0.03 % of the diet. It is filed as functional. A digest of the protocol:
as §1

Test [8] relates to Rattus norvegicus. Briefly: In vivo Triglyceride lowering activity at dose as 0.025 % of the diet. Format: functional. Put shortly: as §1
Test [9] has as its system Rattus norvegicus. Briefly: In vivo triglyceride lowering activity dosed at 0.05 % of the diet. It is filed as functional. Put shortly: as §1
The test system of test [10] is Rattus norvegicus. Briefly: In vivo Triglyceride lowering activity at dose as 0.03 % of the diet. It is filed as functional. Put shortly:
as §1

Test [11] has as its system Rattus norvegicus. Briefly: In vivo triglyceride lowering activity, dosed at 0.01 % of the diet. Format: functional. Put shortly: as §1
Test [12] has as its system Rattus norvegicus. Briefly: In vivo triglyceride lowering activity, dosed at 0.10 % of the diet. It is filed as functional. Put shortly:
as §1

The structures appear in SMILES notation.

Molecule `C=C(CCCCCCCCCC)CCCCCNc1ccc(C(=O)O)cc1` had an inhibition in test [1] of under 71%. Also, the “serum triglycerides, percent of control” value with Rattus norvegicus [2] is given as under 64%; in the test with Rattus norvegicus [5], under 30%. The “serum sterol, percent of control” value in the test with Rattus norvegicus [3] is on record as under 53%. The Diet in the test on Rattus norvegicus [4] is under 65%; in the test with Rattus norvegicus [6], under 81%; in the test with Rattus norvegicus [7], under 85%.
In turn, `CCCCCCCCc1ccc(CCCNc2ccc(C(=O)O)cc2)s1` came in with an inhibition in test [1] of under 27%. For the same molecule, the “serum triglycerides, percent of control” value is 72% in the test on Rattus norvegicus [2] and under 57% in the test with Rattus norvegicus [5]. The “serum sterol, percent of control” value in the test with Rattus norvegicus [3] is under 78%. Moreover, the Diet in the test with Rattus norvegicus [4] is 76%; in the test on Rattus norvegicus [6], 88%; in the test on Rattus norvegicus [7] it was under 92%.
In the case of `CCOC(=O)c1ccc(NCCCCCCCCCCCn2ccnc2)cc1`, the inhibition in [1] was under 72%. Also, the results for the “serum triglycerides, percent of control” value in the test on Rattus norvegicus [2] and in the test on Rattus norvegicus [5] were 92% and under 57%, respectively. For the same molecule, the “serum sterol, percent of control” value in the test with Rattus norvegicus [3] was 89%. For the same molecule, the figures for the Diet in the test with Rattus norvegicus [4], in the test on Rattus norvegicus [6] and in the test on Rattus norvegicus [7] were 78%, 89% and 100%, respectively.
Molecule `CCCCCCCCCCCc1nc(CNc2ccc(C(=O)O)cc2)c[nH]1.Cl` yielded an inhibition in test [1] of 19%. In addition, the entries for the “serum triglycerides, percent of control” value with Rattus norvegicus [2] and with Rattus norvegicus [5] were under 71% and under 70%, respectively. The “serum sterol, percent of control” value with Rattus norvegicus [3] was found to be 100%. For the same molecule, the values for the Diet with Rattus norvegicus [4], in the test with Rattus norvegicus [6] and in the test on Rattus norvegicus [7] were 79%, 99% and 93%, respectively.
In test [1], `O=C(O)c1ccc(NCCCCCCCCc2ccccc2)cc1` returned an inhibition of under 35%. For the same molecule, the entries for the “serum triglycerides, percent of control” value with Rattus norvegicus [2] and in the test on Rattus norvegicus [5] were 56% and 74%, respectively. The “serum sterol, percent of control” value in the test with Rattus norvegicus [3] turned out to be 84%. For the same molecule, the results for the Diet with Rattus norvegicus [4], in the test with Rattus norvegicus [6] and in the test on Rattus norvegicus [7] were under 54%, 90% and under 78%, respectively.
As to `C=CCCCCCCCC/C=C/CCCNc1ccc(C(=O)[O-])cc1.[Na+]`, the Diet with Rattus norvegicus [8] was determined as 106%; in the test with Rattus norvegicus [9], 90%; in the test with Rattus norvegicus [6], 88%; in the test on Rattus norvegicus [7], 92%. Further, in the test with Rattus norvegicus [3], the “serum sterol, percent of control” value is 86%. Also, the “serum triglycerides, percent of control” value in the test with Rattus norvegicus [5] is 87%.
Molecule `CCCCCCCCc1ccc(CNc2ccc(C(=O)O)cc2)s1` came in with an inhibition in test [1] of 15%. Also, the “serum triglycerides, percent of control” value in the test with Rattus norvegicus [2] and with Rattus norvegicus [5] was 70% throughout. For the same molecule, in the test on Rattus norvegicus [3], the “serum sterol, percent of control” value is listed as under 72%. In addition, the figures for the Diet in the test with Rattus norvegicus [4], in the test on Rattus norvegicus [6] and with Rattus norvegicus [7] were 82%, 85% and under 76%, respectively.
On to `CCCCCCCCc1ccc(CNc2ccc(C(=O)OCC)cc2)s1`, for which the inhibition in test [1] was under 32%. Further, the “serum triglycerides, percent of control” value in the test with Rattus norvegicus [2] is given as under 59%; in the test on Rattus norvegicus [5] it was under 61%. The “serum sterol, percent of control” value in the test with Rattus norvegicus [3] is listed as 82%. Besides, the Diet in the test with Rattus norvegicus [4] stood at 100%; with Rattus norvegicus [6] it was 97%; with Rattus norvegicus [7], 90%.
In the case of `CCCCCCCCCCCCCCCCNc1ccc(C(=O)O)cc1` [CETABEN], the “serum triglycerides, percent of control” value in the test with Rattus norvegicus [2] is recorded as under 45%; in the test with Rattus norvegicus [5] it was under 31%. Moreover, the “serum sterol, percent of control” value in the test with Rattus norvegicus [3] is under 54%. The Diet with Rattus norvegicus [4] is under 71%; with Rattus norvegicus [6], under 72%; in the test with Rattus norvegicus [7] it was under 71%.
On to `CCCCCCCCCCCCCCCCCCNc1ccc(C(=O)[O-])cc1.[Na+]`, for which the entries for the “serum triglycerides, percent of control” value with Rattus norvegicus [2] and in the test on Rattus norvegicus [5] were under 76% and under 52%, respectively. For the same molecule, the “serum sterol, percent of control” value with Rattus norvegicus [3] was 79%. The Diet in the test with Rattus norvegicus [4] is listed as 90%; in the test on Rattus norvegicus [6], under 84%; in the test on Rattus norvegicus [7], 86%.
In the case of `CCOC(=O)c1ccc(NCCCc2ccc(F)cc2)cc1`, the inhibition in [1] is 25%. For the same molecule, the Diet in the test on Rattus norvegicus [10] is 71%; in the test with Rattus norvegicus [11], 90%; with Rattus norvegicus [12] it was 68%; in the test with Rattus norvegicus [6], 83%; with Rattus norvegicus [7], 78%. For the same molecule, the “serum sterol, percent of control” value in the test on Rattus norvegicus [3] was 81%.
In test [1], `CCOC(=O)c1ccc(NCCCCCCCCCCc2ccccc2)cc1` displayed an inhibition of under 63%. For the same molecule, the “serum triglycerides, percent of control” value in the test with Rattus norvegicus [2] is under 58%; with Rattus norvegicus [5], under 77%. For the same molecule, in the test with Rattus norvegicus [3], the “serum sterol, percent of control” value is under 89%. The results for the Diet in the test with Rattus norvegicus [4], with Rattus norvegicus [6] and in the test on Rattus norvegicus [7] were 77%, 100% and under 84%, respectively.
As to `Cl.O=C(O)c1ccc(NCCCCCCCCCCCn2ccnc2)cc1`, in test [1], the inhibition worked out at 22%. The results for the “serum triglycerides, percent of control” value in the test with Rattus norvegicus [2] and in the test with Rattus norvegicus [5] were under 48% and under 47%, respectively. The “serum sterol, percent of control” value in the test with Rattus norvegicus [3] was 113%. The Diet in the test with Rattus norvegicus [4] came out at 74%; in the test on Rattus norvegicus [6], 95%; in the test with Rattus norvegicus [7], 99%.
With `CCCCCCCCCCCCCCCCCCCNc1ccc(C(=O)[O-])cc1.[Na+]`, the “serum triglycerides, percent of control” value in the test on Rattus norvegicus [2] is 99%; in the test with Rattus norvegicus [5], under 70%. For the same molecule, in the test with Rattus norvegicus [3], the “serum sterol, percent of control” value came out at 98%. In addition, the figures for the Diet with Rattus norvegicus [4], in the test on Rattus norvegicus [6] and in the test on Rattus norvegicus [7] were 102%, 93% and 98%, respectively.
Take `CCCCCCCCCCCCNc1ccc(C(=O)[O-])cc1.[Na+]`: the entries for the “serum triglycerides, percent of control” value in the test with Rattus norvegicus [2] and in the test on Rattus norvegicus [5] were under 56% and under 34%, respectively. Also, in the test with Rattus norvegicus [3], the “serum sterol, percent of control” value stood at 88%. In addition, the figures for the Diet with Rattus norvegicus [4], in the test with Rattus norvegicus [6] and in the test on Rattus norvegicus [7] were under 72%, 89% and 92%, respectively.
With `CCCCCCCCCCCCCNc1ccc(C(=O)[O-])cc1.[Na+]`, the figures for the “serum triglycerides, percent of control” value with Rattus norvegicus [2] and in the test with Rattus norvegicus [5] were 70% and under 62%, respectively. In addition, in the test on Rattus norvegicus [3], the “serum sterol, percent of control” value was under 76%. The figures for the Diet in the test with Rattus norvegicus [4], with Rattus norvegicus [6] and with Rattus norvegicus [7] were under 60%, 110% and 90%, respectively.
`O=C(O)c1ccc(NCCCCCCCCCC/C=C/c2cccs2)cc1` showed an inhibition in [1] of under 53%. The “serum triglycerides, percent of control” value in the test on Rattus norvegicus [2] is under 59%; in the test with Rattus norvegicus [5] it was under 41%. Further, the “serum sterol, percent of control” value in the test on Rattus norvegicus [3] is given as under 73%. The Diet with Rattus norvegicus [4] was 69%; in the test on Rattus norvegicus [6], under 84%; in the test on Rattus norvegicus [7], under 83%.
Turning to `O=C(O)c1ccc(NCCCCCCCCCCCCc2cccs2)cc1`, the inhibition in test [1] was under 57%. Moreover, the “serum triglycerides, percent of control” value in the test on Rattus norvegicus [2] is under 50%; in the test with Rattus norvegicus [5], under 42%. For the same molecule, in the test with Rattus norvegicus [3], the “serum sterol, percent of control” value is on record as under 70%. For the same molecule, the Diet in the test on Rattus norvegicus [4] is given as under 59%; with Rattus norvegicus [6] it was 85%; in the test with Rattus norvegicus [7], under 81%.
As to `CCCCCCCCCC/C=C/CCCNc1ccc(C(=O)[O-])cc1.[Na+]`, the “serum triglycerides, percent of control” value in the test with Rattus norvegicus [2] is listed as 117%; in the test with Rattus norvegicus [5], under 63%. Also, the “serum sterol, percent of control” value in the test on Rattus norvegicus [3] is under 82%. Further, the Diet came out at 112% with Rattus norvegicus [4], 86% in the test with Rattus norvegicus [6] and 93% in the test on Rattus norvegicus [7].

In general, inhibition refers to the percentage by which the read-out fell short of the control.

The record behind these values is ChEMBL document CHEMBL1122501, “Potential antiatherosclerotic agents. 2. (Aralkylamino)- and (alkylamino) benzoic acid analogues of cetaben” (1983).
